B2AR ag = beta2AR agonists driving receptor internalization, primary screen, cell-based, FAP fluorogen, flow cytometry; hit rate 0.43% among 340,000; response, % (concentration not given with the values); Beta-2 adrenergic receptor (Homo sapiens), P07550; Am2.2-beta2AR cells;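 active = response above a set limit, near 3 SD of response in nonfluorescent compounds, cut at about 42% in these data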
Target sequence (P07550 whole entry, looked up): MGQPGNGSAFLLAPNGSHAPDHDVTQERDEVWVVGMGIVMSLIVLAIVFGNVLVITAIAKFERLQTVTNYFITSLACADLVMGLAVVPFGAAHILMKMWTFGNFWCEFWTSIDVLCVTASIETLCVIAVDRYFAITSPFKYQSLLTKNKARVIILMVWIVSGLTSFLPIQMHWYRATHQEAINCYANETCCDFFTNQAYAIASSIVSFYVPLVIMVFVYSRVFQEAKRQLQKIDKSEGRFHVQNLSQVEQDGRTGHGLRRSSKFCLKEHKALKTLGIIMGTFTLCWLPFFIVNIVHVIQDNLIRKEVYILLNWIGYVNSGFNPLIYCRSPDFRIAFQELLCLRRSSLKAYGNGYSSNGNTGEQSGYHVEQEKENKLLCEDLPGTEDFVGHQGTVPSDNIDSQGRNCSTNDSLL
MEKK3 PB1 HTS = modulators of MEKK3-MEK5 PB1 binding, primary screen, biochemical, wildtype MEKK3, multiplex bead flow cytometry, Alexa488-MEK5; AID 1529, 2009; Mitogen-activated protein kinase kinase kinase 3 (Homo sapiens), Q99759; binding response (% of control), % at 10 µM; bead-based flow cytometry, Alexa488-MEK5 binding to MEKK3; actives lie on both sides; 0 = blocked by unlabeled MEK5, 100 = vehicle; hit rate 1.4% among 290,000;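 active = binding response more than 3 SD above or below the average of its plate-row segment, actives on both sides; inconclusive = wells at one plate position flagged as instrument error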;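 also: Alexa488 bead fluorescence after subtracting the streptavidin-only scavenger bead signal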
MEKK2 WT-MEK5 = modulators of MEK5 binding to wildtype MEKK2, primary screen, biochemical, multiplex bead flow cytometry, Alexa488-MEK5; Alexa488-MEK5 binding to MEKK2 WT; actives lie on both sides; binding response (% of control), % at 10 µM; hit rate 1.1% among 290,000; in the data active = binding response below about 67% or above about 130%; inconclusive = no clear call, values can overlap the other calls; inactive = in between
MEKK2mut PB1 HTS = MEK5 binding signal on mutant MEKK2 PB1, primary screen, biochemical, multiplex bead flow cytometry, Alexa488-MEK5 | hit rate 0.35% among 290,000 | percent response, % at 10 µM | Alexa488-MEK5 binding to MEKK2 mutant; in the data active = percent response above about 24%, passing the limit was not always enough
Dynein cargo inh = inhibitors of GR-EGFP nuclear translocation, primary screen, dynein cargo transport inhibitor project, imaging, high-content, 3617.4 mouse cells; AID 1381, 2008; test concentration mostly 20 µM; stimulated with dexamethasone, 1 µM; stronger effect = lower value; hit rate 0.47% among 220,000; z-score, hits read low;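 active = plate z-score of nuclear minus cytoplasmic receptor signal below a set negative limit, without overly bright fluorescence or cell loss, cut at about -3.5 in these data, passing the limit was not always enough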;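 also: z-score of nuclear minus cytoplasmic ring GR-EGFP intensity difference per well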
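Buffer or medium: tet-free medium with charcoal-stripped serum / Also added: dexamethasone agonist, 1.0 µM final, for 30 min / Timing: induction 48 h, compound 1 h, agonist 30 min / Measured by: high-content fluorescence imaging after fixation / Read-out: nuclear-to-cytoplasmic GR-EGFP distribution per well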
ATG4B inh = ATG4B protease inhibitors, primary screen, biochemical, fluorescence, uHTS; AID 504462, 2011; Cysteine protease ATG4B (Homo sapiens), Q9Y4P1; inhibition, % at 8.33 µM; ATG4B cleavage of LC3-PLA2, NBD-HPC fluorescence, 1 h; hit rate 0.51% among 340,000; in the data active = inhibition above about 40%
Dynein confirm = dynein cargo transport inhibitors, GR-EGFP translocation, confirmation, imaging, high-content imaging, GR-EGFP cells; shares compounds with Dynein cargo inh; 3617.4 GR-EGFP nuclear translocation imaging, dexamethasone-induced; calls only at 20 µM; hit rate 69% among 1,000; AID 463116, 2010;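 active = inhibition of receptor movement into the nucleus at or above a set limit in both runs, with normal cell brightness and cell count; inconclusive = limit reached in only one run, brightness and count normal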;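 also: dexamethasone at 1 µM final in well for 30 min; nuclear minus cytoplasmic GR-EGFP mean intensity difference in channel 2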
Active calls of the source: *; i = inactive; u = inconclusive; x = no result shown; + = active, no number; [ ] = another dose, or the depositor's remark. The list is not random: actives were taken first. Their share in the collection is about 2.9%.

SMILES | B2AR ag | MEKK3 PB1 HTS | MEKK2 WT-MEK5 | MEKK2mut PB1 HTS | Dynein cargo inh | ATG4B inh | Dynein confirm
COC(=O)c1c(C)oc2ccc(N(C(=O)c3ccncc3)S(=O)(=O)c3ccc4ccccc4c3)cc12 | 4.0 | 99.0 | 107.0 | 4.0 | 0.157 | -6.3 | x
COC(=O)c1ccc2c(c1)C(C)(C)C(/C=C/c1ccc(O)cc1)=[N+]2C | 48.9* | 72.0 | 51.0*[inhibitor] | -8.0 | -3.57* | 2.7 | u
Oc1cccc2oc(=S)[nH]c12 | -2.0 | x | x | x | x | 1.9 | x
Cc1ccc(N(C(=O)CCl)C(C(=O)NC2CCCCC2)c2cccnc2)cc1C (stereo unspecified) | x | 102.0 | 104.0 | 0.0 | -4.06* | 6.2 | +
COc1cccc(-n2nc(C#N)c(Cl)cc2=O)c1 | 84.0* | 78.0 | 76.0 | -10.0 | -6.15* | 12.6 | +
O=C1C(Cl)=C(NS(=O)(=O)c2ccc([N+](=O)[O-])cc2)C(=O)c2ccccc21 | -2.7 | 101.0 | 97.0 | 6.0 | -3.88* | -8.2 | +
COC(=O)N1C(=O)[C@@](c2ccccc2)(C(C)C)N1C(=O)OC | -1.7 | 94.0 | 83.0 | -13.0 | x | -7.1 | x
CCC(C)C(N)C1=NC(C(=O)N[C@@H](CC(C)C)C(=O)N[C@H](CCC(=O)[O-])C(=O)N[C@H](C(=O)N[C@H]2CCCCNC(=O)[C@H](CC(N)=O)NC(=O)[C@@H](CC(=O)[O-])NC(=O)[C@H](Cc3cnc[nH]3)NC(=O)[C@@H](Cc3ccccc3)NC(=O)[C@H]([C@@H](C)CC)NC(=O)[C@@H](CCCN)NC2=O)[C@@H](C)CC)CS1.[Zn+2] (stereo partly specified) | -0.9 | x | x | x | x | -0.4 | x
O=C(NCc1ccccn1)c1coc(=O)c(Br)c1 | -7.4 | 102.0 | 102.0 | 6.0 | -4.12* | -2.3 | i
CCCCn1c(CCC)nc([N+](=O)[O-])c1Sc1ccc(Cl)cn1 | 1.9 | 115.0 | 92.0 | 4.0 | -3.63* | -11.9 | +
CC(C)N(CC(=O)Nc1ccc(Cl)cc1C(F)(F)F)C(=O)CCl | 13.1 | 101.0 | 99.0 | 1.0 | -7.06* | -0.7 | +
Cc1ccc(/C=C/C(=O)Nc2ccc(Oc3ccccc3)cc2)o1 | 9.7 | 100.0 | 104.0 | 2.0 | -3.61* | 3.9 | i
CCOC(=O)C(=Cc1ccc(-n2ccnc2)cc1)C(=O)OCC | -1.8 | 105.0 | 99.0 | -2.0 | -5.59* | -14.4 | +
COc1cccc(CNC(=O)CCS(=O)(=O)c2ccc3c(c2)CC(C)N3C(=O)C2CC2)c1 (stereo unspecified) | x | 102.0 | 104.0 | 6.0 | x | 3.8 | x
CCCC(=O)OCCNc1cc(SCCC(=O)OC)c2nonc2c1[N+](=O)[O-] | 18.3 | 121.0 | 102.0 | 0.0 | -4.51* | -1.4 | +
O=C(Cc1ccccc1)NNC(=O)C1CC=CCC1 (stereo unspecified) | -0.3 | 103.0 | 103.0 | -1.0 | x | -5.9 | x
CCOC(=O)C(=Cc1ccc(OCc2ccc([N+](=O)[O-])cc2)c(OC)c1)C(=O)OCC | 24.7 | 99.0 | 102.0 | 8.0 | -4.09* | -3.3 | +
COc1cc(C(N)=O)cc(Br)c1OC | 10.8 | 107.0 | 101.0 | 4.0 | 1.94 | 0.7 | x
Cn1c(CCN2CCCCC2)nc2cc(NC(=O)COc3ccc(Cl)cc3)ccc21 | 3.8 | 100.0 | 114.0 | 4.0 | x | -5.2 | x
CC(=O)COc1c(-c2ccco2)oc2ccccc2c1=O | -2.2 | 102.0 | 103.0 | 5.0 | x | -5.4 | x
O=C(NNC(=S)NCCc1ccccc1)c1ccc(Br)s1 | -3.7 | 105.0 | 99.0 | 3.0 | 0.384 | 10.2 | x
Cc1ccc(NC(=O)CNC(=O)CC23CC4CC(CC(C4)C2)C3)c(O)c1 | 4.3 | x | x | x | x | -7.1 | x
O=C1c2cc([N+](=O)[O-])cc3cc([N+](=O)[O-])cc(c23)C(=O)N1c1ccccn1 | 16.3 | 106.0 | 102.0 | 0.0 | -3.5* | 12.4 | i
CCCc1ccc(/C=C2\C(=O)c3ccccc3C(O)=C2C(=O)OCC)cc1 | x | 105.0 | 93.0 | 0.0 | -3.54* | x | u
O=C(Nc1nc2ccsc2c(=O)s1)c1ccco1 | -4.8 | 80.0 | 86.0 | -29.0 | 0.638 | 3.5 | x
SMILES | B2AR ag | MEKK3 PB1 HTS | MEKK2 WT-MEK5 | MEKK2mut PB1 HTS | Dynein cargo inh | ATG4B inh | Dynein confirm
CC1(C)CC2CC(C)(CN2C(=O)COC(=O)CNC(=O)c2ccc(Cl)c(Cl)c2)C1 (stereo unspecified) | 8.4 | 101.0 | 111.0 | 10.0 | 0.192 | -5.3 | x
O=C1C(Cl)=C(NCc2ccco2)C(=O)c2ccccc21 | 1.5 | x | x | x | x | -3.5 | x
CCN(C[C@H]1N[C@@](Cc2ccccc2)(C(=O)OC)[C@H]2C(=O)N(Cc3ccccc3)C(=O)[C@@H]12)C(=O)Nc1ccc(Cl)cc1 | 0.4 | x | x | x | x | -4.2 | x
O=C(NCCc1ccccc1)c1cc(-c2ccccc2)c(N2CCOCC2)s1 | -4.0 | x | x | x | x | 4.3 | x
COc1ccc(N(CC(=O)NC(C)(C)C)C(=O)CCC(=O)Nc2nccs2)c(OC)c1 | 7.0 | 99.0 | 101.0 | 1.0 | x | 1.7 | x
O=C1C2C3C=CC(CO)(O3)C2C(=O)N1c1ccc(-c2ccccc2)cc1 (stereo unspecified) | x | 84.0 | 82.0 | -12.0 | -4.44* | x | +
CCC(C)(C)C1CCc2[nH]nc(C(=O)N/N=C(\C)c3ccco3)c2C1 (stereo unspecified) | 19.1 | 108.0 | 99.0 | -1.0 | -3.81* | 2.2 | i
COc1cccc(/C=C2\CCC(C3CCCC3)C2=O)c1OC (stereo unspecified) | 7.7 | 97.0 | 100.0 | 0.0 | x | 8.7 | x
O=C(CCl)Nc1cc(SCC(O)CO)cc([N+](=O)[O-])c1 (stereo unspecified) | 12.5 | 102.0 | 101.0 | 0.0 | -5.93* | -3.7 | +
N#C/C(=C/c1ccc(N2CCCCC2)o1)C(=O)Nc1ccc(Cl)cc1 | -597.7 | 93.0 | 88.0 | 4.0 | -10.5 | 7.6 | i
Cc1cc2c(cc1C)NC(CC(=O)NCc1ccccc1)C(=O)N2 (stereo unspecified) | 0.7 | 109.0 | 107.0 | 6.0 | -3.69 | -6.2 | i
O=C(CSC1=Nc2ccccc2C2CC=NN12)Nc1ccc2c(c1)OCO2 (stereo unspecified) | 21.2 | 102.0 | 98.0 | -1.0 | -3.65* | -7.0 | +
CCOC(=O)CC1C(=O)NCCN1c1nc2ccc(C)cn2c(=O)c1/C=C1\SC(=S)N(C(C)CC)C1=O (stereo unspecified) | x | 95.0 | 66.0 | -21.0 | -3.65 | x | +
N#C/C(=C\c1ccc(N2CCOCC2)o1)C(=O)Nc1ccc(O)cc1 | -28.9 | 109.0 | 103.0 | -1.0 | 1.61 | -10.0 | x
COc1ccc(Nc2cc(NCCCO)c([N+](=O)[O-])c3nonc23)cc1 | -10.4 | 103.0 | 101.0 | 0.0 | x | 4.0 | x
O=C(C1=C[C@H](c2ccc(C(F)(F)F)cc2)C[C@H](OCCCCO)O1)N1CCN(Cc2ccccc2)CC1 | -2.2 | 99.0 | 96.0 | -4.0 | -0.8 | -14.7 | x

Assay outcomes deposited in PubChem BioAssay by several laboratories.
